{"source": "ChEMBL document CHEMBL3352559", "about": "“Synthesis and pharmacological investigation of aralkyl diamine derivatives as potential triple reuptake inhibitors” (Eur J Med Chem, 2014)", "key": {"[1]": {"assay": "Elimination half life in Sprague-Dawley rat at 0.5 mg/kg, iv", "type": "ADME, organism-based", "parameters": "dose 0.5 mg/kg, route intravenous", "settings": "in vivo, read-out: beta t1/2 (converted)", "procedure,_shortened": "(§1)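 Male SD rats, fasted overnight until 6 h post-dose; single 0.5 mg/kg femoral-vein injection; blood drawn into heparin at 5, 15, 30 min, 1, 2 and 4 h; plasma stored at -40 °C; drug levels by LC/MS/MS; noncompartmental parameters.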"}, "[2]": {"assay": "Drug uptake in Sprague-Dawley rat plasma at 0.5 mg/kg iv after 0.50 hrs", "type": "ADME, organism-based", "parameters": "dose 0.5 mg/kg, route intravenous", "procedure,_shortened": "as §1"}, "[3]": {"molecular_target": "D(2) dopamine receptor (Homo sapiens) (UniProt P14416)", "sequence (P14416 whole entry)": "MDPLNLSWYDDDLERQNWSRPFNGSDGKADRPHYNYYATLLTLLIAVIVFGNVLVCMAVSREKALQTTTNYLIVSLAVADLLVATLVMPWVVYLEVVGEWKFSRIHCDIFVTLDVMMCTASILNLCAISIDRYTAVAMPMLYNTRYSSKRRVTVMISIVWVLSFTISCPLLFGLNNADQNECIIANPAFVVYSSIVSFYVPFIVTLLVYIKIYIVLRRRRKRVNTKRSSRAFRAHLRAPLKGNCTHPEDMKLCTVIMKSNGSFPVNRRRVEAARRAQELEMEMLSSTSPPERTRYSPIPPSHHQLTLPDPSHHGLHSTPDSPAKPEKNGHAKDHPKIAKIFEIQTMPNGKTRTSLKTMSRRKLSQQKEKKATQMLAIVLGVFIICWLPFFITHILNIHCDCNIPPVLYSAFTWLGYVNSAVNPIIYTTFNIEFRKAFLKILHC", "assay": "Displacement of [3H]N-Methylspiperone from human dopamine D2S receptor at 10 uM relative to control", "procedure,_shortened": "(§2)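 Outsourced CNS panel of 55 receptor binding assays run by Cerep. Compound tested at 10 μM, the default primary-binding concentration, with inhibition expressed relative to control. Inhibition above 50% taken as a significant effect.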"}, "[4]": {"molecular_target": "Mu-type opioid receptor (Homo sapiens) (UniProt P35372)", "sequence (P35372 whole entry)": "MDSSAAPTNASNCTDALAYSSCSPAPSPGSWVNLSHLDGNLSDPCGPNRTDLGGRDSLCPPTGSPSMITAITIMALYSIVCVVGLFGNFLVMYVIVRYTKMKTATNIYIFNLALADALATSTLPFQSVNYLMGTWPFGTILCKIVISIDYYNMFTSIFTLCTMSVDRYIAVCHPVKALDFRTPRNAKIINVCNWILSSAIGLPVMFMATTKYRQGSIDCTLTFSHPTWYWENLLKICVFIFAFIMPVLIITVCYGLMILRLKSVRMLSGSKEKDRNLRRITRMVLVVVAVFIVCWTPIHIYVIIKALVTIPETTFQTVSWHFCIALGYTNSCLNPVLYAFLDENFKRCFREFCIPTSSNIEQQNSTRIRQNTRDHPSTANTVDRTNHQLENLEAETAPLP", "assay": "Displacement of […] from human mu opioid receptor at 10 uM relative to control", "procedure,_shortened": "as §2"}, "[5]": {"molecular_target": "Sodium-dependent noradrenaline transporter (Homo sapiens, UniProt P23975)", "sequence (P23975 whole entry)": "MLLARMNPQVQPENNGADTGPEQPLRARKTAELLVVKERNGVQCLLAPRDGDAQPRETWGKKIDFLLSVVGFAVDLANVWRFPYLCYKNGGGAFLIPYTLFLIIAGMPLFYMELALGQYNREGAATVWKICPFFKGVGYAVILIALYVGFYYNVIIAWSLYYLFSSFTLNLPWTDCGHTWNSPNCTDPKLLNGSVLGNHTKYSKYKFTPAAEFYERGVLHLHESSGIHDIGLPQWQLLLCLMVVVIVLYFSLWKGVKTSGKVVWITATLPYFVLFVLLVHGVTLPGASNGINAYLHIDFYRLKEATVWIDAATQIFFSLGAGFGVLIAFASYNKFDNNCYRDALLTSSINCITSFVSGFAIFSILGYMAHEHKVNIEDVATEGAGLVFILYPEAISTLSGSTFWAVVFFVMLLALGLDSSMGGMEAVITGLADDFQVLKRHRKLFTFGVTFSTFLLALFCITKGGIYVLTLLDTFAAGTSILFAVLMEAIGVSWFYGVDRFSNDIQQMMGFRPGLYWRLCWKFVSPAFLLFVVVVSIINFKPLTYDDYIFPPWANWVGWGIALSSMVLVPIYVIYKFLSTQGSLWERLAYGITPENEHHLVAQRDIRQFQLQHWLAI", "settings": "10 uM"}, "[6]": {"assay": "Drug uptake in Sprague-Dawley rat brain at 0.5 mg/kg ip after 2 hrs"}}}
{"smiles": "CN(C)CCC(c1ccc(Cl)c(Cl)c1)N1CCOCC1", "note": "(stereo unspecified)", "values": [{"measurement": "half-life", "setting": "[1]", "result": 1, "unit": "h"}, {"measurement": "concentration at 0.5 h", "setting": "[2]", "result": 44.5, "unit": "ng/mL"}, {"measurement": "inhibition", "setting": "[3]", "result": 4, "unit": "%"}, {"measurement": "inhibition", "setting": "[4]", "result": 39.7, "unit": "%"}, {"measurement": "inhibition", "setting": "[5]", "result": 96.7, "unit": "%"}, {"measurement": "concentration at 2 h", "setting": "[6]", "result": 178, "unit": "ng/mL"}]}
